Bioassay records (PubChem)
Most compounds without a hit are left out; they make up all but 2.9% or so of the library.
JNK3 blocker = JNK3 kinase activity inhibitors, primary screen, biochemical, human, purified enzyme; Mitogen-activated protein kinase 10 (Homo sapiens), P53779; HTS; inhibition, % at 8 µM; hit rate 0.61% among 60,000; AID 746, 2007; in the data active = inhibition above about 17%;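 also: 0% = DMSO and 100% = reference inhibitor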
PKA kinase inh = inhibitors of human PKA kinase activity, primary screen, biochemical, ATP-depletion luminescence, Kemptide substrate | cAMP-dependent protein kinase catalytic subunit alpha (Homo sapiens), P17612 | PKA Kemptide phosphorylation, Kinase-Glo ATP luminescence | inhibition, % at 6 µM | hit rate 0.1% among 65,000 | AID 524, 2006;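 active = inhibition above the screen-wide mean inhibition plus 3 SD, cut at about 21% in these data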
ROCK2 blocker = inhibitors of human ROCK2 kinase, primary screen, biochemical, high-throughput, luminescence; Rho-associated protein kinase 2 (Homo sapiens), O75116; purified ROCK2, Kinase-Glo ATP depletion luminescence; inhibition, % at 6 µM; hit rate 0.35% among 60,000; AID 604, 2007;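 active = inhibition above the screen-wide mean inhibition plus 3 SD, cut at about 18% in these data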;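 also: plate controls were DMSO wells for no effect and Y-27632 control wells after no-enzyme background subtraction for full effect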
SF-1 act = activators of human SF-1, primary screen, cell-based, CHO-K1, Gal4-SF-1 LBD, luciferase luminescence; CHO-K1 Gal4-SF-1 LBD luciferase reporter; % increase over DMSO SF-1-specific signal; activation, % at 10 µM; hit rate 1.9% among 65,000; AID 522, 2006;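 active = activation above the mean activation of all tested compounds plus 3 SD, cut at about 50% in these data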
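Assay system – CHO-K1 cells with Gal4–hSF-1 LBD chimera plus Gal4-driven luciferase · Quantity – 4,000 cells per well · Times – compound added 1 h post-seeding, 20 h exposure at 37 °C, 5% CO2 · Measured by – luciferase light emission · Benchmarks – DMSO and mock-transfected background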
RORA act = activators of orphan receptor RORA, primary screen, cell-based, luminescence; hit rate 1.5% among 65,000; Nuclear receptor ROR-alpha (Homo sapiens), P35398; CHO-K1 Gal4-RORA LBD luciferase reporter; percent increase over mock-subtracted basal signal; activation, % at 10 µM; AID 560, 2006;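 active = activation above the mean of all tested compounds plus 3 SD, cut at about 49% in these data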;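 also: 0% = DMSO-treated RORA cells and 100% = added signal equal to DMSO minus mock-transfected cells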
Target sequence (P35398 whole entry, looked up, the tested form may be a part): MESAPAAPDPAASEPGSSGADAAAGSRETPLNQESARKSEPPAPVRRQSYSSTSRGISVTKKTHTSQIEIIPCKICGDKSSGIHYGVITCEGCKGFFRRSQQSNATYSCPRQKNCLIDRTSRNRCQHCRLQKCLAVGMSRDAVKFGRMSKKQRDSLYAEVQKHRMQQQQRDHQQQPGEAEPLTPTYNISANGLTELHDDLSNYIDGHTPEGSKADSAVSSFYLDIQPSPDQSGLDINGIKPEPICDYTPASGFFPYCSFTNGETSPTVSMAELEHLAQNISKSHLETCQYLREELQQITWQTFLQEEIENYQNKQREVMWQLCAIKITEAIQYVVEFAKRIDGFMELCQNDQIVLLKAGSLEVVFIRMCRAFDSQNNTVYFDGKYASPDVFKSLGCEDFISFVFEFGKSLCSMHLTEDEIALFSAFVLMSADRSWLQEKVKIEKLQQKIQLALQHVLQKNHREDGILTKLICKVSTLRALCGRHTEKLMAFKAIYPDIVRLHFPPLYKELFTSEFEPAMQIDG
mHtt clearance = clearance of mutant huntingtin inclusions, primary screen, imaging, HeLa Exon1htt(103Q)mCFP, confocal imaging; aggregate imaging; zero = plate's median compound well; inhibition, % at 1.5 µM; hit rate 0.42% among 47,000; AID 853, 2007;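 active = inhibition of aggregate fluorescence above about 70%, also judged a hit by eye on the cell image, limit read from the data, passing the limit was not always enough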;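 also: cells exposed to compound for three days before fixation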
Starred values were filed as active, the others as inactive; ? = inconclusive; / = no result shown.

SMILES	JNK3 blocker	PKA kinase inh	ROCK2 blocker	SF-1 act	RORA act	mHtt clearance
O=C(O)c1cccc(N2C(=O)C3CC=CCC3C2=O)c1 (stereo unspecified)	/	/	/	/	/	-21
Cc1ccc(-c2cc3nc(C)cc(NCc4ccco4)n3n2)cc1	0	10	7	51*	59*	/
CC1=NC(C(F)(F)F)(C(F)(F)F)C(C#N)=C(C)N1	-6	-1	2	-2	-14	1
Cc1ccc(S(=O)(=O)NCCOc2nc(N3CCOCC3)nc(N3CCOCC3)n2)cc1	/	/	/	/	/	29
CCCCN1C2CCCC1CC(NC(=O)N(C(C)C)C(C)C)C2 (stereo unspecified)	/	/	/	/	/	-59
Cc1ccc(-n2c(-c3c(-c4ccccc4)noc3C)n[nH]c2=S)cc1	/	/	/	/	/	-30
Cc1ccc(NC(=O)Cn2nnc(C(=O)NCc3ccco3)c2N)cc1	/	/	/	/	/	71*
C=CCNc1oc(-c2ccc(OC)cc2)nc1C#N	5	7	3	57*	10	24
CCCc1noc(-c2ccc(-c3ccccc3)cc2)n1	5	7	5	55*	57*	/
O=C1C(C=NCCCn2ccnc2)=C(O)c2ccccc21	5	0	3	-24	4	/
COc1ccccc1C1CC(c2ccccc2)Nc2ncnn21 (stereo unspecified)	-3	3	4	5	9	21
Cn1c(=O)cc(OCCCC(=O)NCc2ccccn2)c2ccccc21	4	4	2	10	1	-2
CCCc1nc2ccc(NC(=O)c3ccco3)cc2c(=O)n1Cc1ccc(Cl)cc1	/	/	/	/	/	-44
COc1ccc2oc(=O)c(-c3nc(C)cs3)cc2c1	0	2	10	54*	12	/
CN1C(=O)CSc2ccc(NC(=O)N3CCN(c4ccccn4)CC3)cc21	-3	-3	3	-17	-19	/
COc1ccc(-c2cc3nc(C)cc(NCCO)n3n2)cc1	-3	-7	-3	8	1	-36
Cc1ccc(Nc2nc(C(=O)N3CCC(C(=O)NCCN4CCOCC4)CC3)cs2)cc1	-4	-2	-1	20	12	74*
COc1ccc(NC(=O)c2sc(SCc3ccccc3)nc2N)cc1	/	/	/	/	/	9
CCc1ccc(NC(=O)CCNS(=O)(=O)c2cccc3nonc23)cc1	/	0	/	-5	-7	/
c1ccc2c(c1)ccc1nnc(SCc3ccc4c(c3)OCO4)n12	/	/	/	/	/	26
O=C(O)CSc1nnc(-c2ccncc2)n1C1CCCCC1	-1	8	4	-9	-4	/
COc1cccc(-c2nn(-c3ccccc3)cc2CO)c1	10	1	2	46	62*	-16
O=c1[nH]c2ccccc2n1CCC1CCCCC1	/	/	/	/	/	-18
O=C(CSc1nnnn1-c1ccccc1)NC(=O)Nc1ccc2c(c1)OCCO2	/	1	/	72*	52*	/
O=C(Nc1ccc(NC(=O)C2CC2)nc1)c1cccs1	9	7	-3	52*	18	29
SMILES	JNK3 blocker	PKA kinase inh	ROCK2 blocker	SF-1 act	RORA act	mHtt clearance
COC(=O)c1ccccc1NC(=O)CSc1nnc(CNS(=O)(=O)c2ccc(C)cc2)n1C	4	12	6	-7	-12	-36
O=C(Nc1cccc(Br)c1)c1ccn[nH]1	11	9	4	31	54*	13
Cc1cc2n(n1)C(c1ccc(N(C)C)cc1)Nc1ccccc1-2 (stereo unspecified)	-7	10	2	75*	13	/
CCCCCCCCC(=O)Nc1cc(C)ccc1OC	/	/	/	/	/	20
Fc1cccc(NCc2cn3ccccc3n2)c1	-1	0	-4	72*	45	/
Cc1ccc(S(=O)(=O)NCCc2ccncc2)cc1	-7	5	0	-17	-15	/
Nc1cc(C2CCCC2)nn1-c1ccccc1	/	1	/	49	62*	?
COc1ccc(CNC(=O)c2ccc(NC(=O)C3CCCO3)cc2)cc1 (stereo unspecified)	/	2	/	-6	-16	/
CCCCNc1ncnc2c1cnn2-c1ccc(Cl)cc1	-1	7	8	90*	109*	/
